A short description of data set [1]: Therapeutic index, ratio of CC50 for human A549 cells to IC50 for VAVC infected in human A549 cells. Particulars: read-out: Ratio CC50/IC50; call rule not given here. The data set is classed as toxicity, cell-based.
Data set [2] has as its system Vaccinia virus. Description: Antiviral activity against VACV infected in Vero cells assessed as reduction in cytopathic effect incubated for 96 hrs by neutral red based spectrophotometric analysis. Type of data set: functional, organism-based. Particulars: Orthopoxvirus vaccinia. In general terms: Protection from cytopathic effect is a common read-out in antiviral testing.

A further data set deals with Human adenovirus 5. Description: Antiviral activity against AdV5 infected in A549 cells assessed as reduction in cytopathic effect incubated for 72 hrs by neutral red based spectrophotometric analysis. Type of data set: functional, organism-based. Particulars: Human mastadenovirus C, A549, 72 h.
Data set [3] in a line: Therapeutic index, ratio of CC50 for human A549 cells to IC50 for AdV5 infected in human A549 cells. The note with it: read-out: Ratio CC50/IC50. Type of data set: toxicity, cell-based.
In the next data set the test system is A549. Description: Cytotoxicity against human A549 cells incubated for 72 hrs by neutral red based spectrophotometric analysis. Type of data set: toxicity, cell-based. Particulars: a549, 72 h. In outline: (§1)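 Cells seeded at 3 × 10^4 cells/well and grown 24 h at 37 °C, 5% CO2. Two-fold compound dilutions starting at 200.0 μM applied for 72 h. Neutral red (40 μg/mL) added for 4 h, cells washed and destained in ethanol/acetic acid. OD read at 540 nm against cell-free blanks. CC50 from triplicates.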

Data set [4] can be described thus: Therapeutic index, ratio of CC50 for African green monkey Vero cells to IC50 for VAVC infected in african green monkey Vero cells. The data set is classed as toxicity. Particulars: read-out: Ratio CC50/IC50.
Data set [5] is described as follows: Cytotoxicity against African green monkey Vero cells incubated for 72 hrs by neutral red based spectrophotometric analysis. Type of data set: toxicity, cell-based. Particulars: chlorocebus sabaeus. In outline: as §1
For data set [6], the system named is Vaccinia virus. Description: Antiviral activity against VACV infected in A549 cells assessed as reduction in cytopathic effect incubated for 96 hrs by neutral red based spectrophotometric analysis. The data set is classed as functional, organism-based. Particulars: Orthopoxvirus vaccinia, A549, 96 h.
Data set [7] in a line: Stability in human plasma assessed as half life. Type of data set: ADME, cell-free. In outline: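 Incubated in pooled human plasma at 37 °C, half-life determined.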
The test system of another data set is Lipid bilayer. Description: Induction of micelles formation in PBS at pH 7.4 by TEM analysis. Particulars: buffer. The data set is classed as physicochemical. In outline: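 Conjugates at 50.0 μM in pH 7.4 phosphate buffer, imaged by transmission electron microscopy for micelle formation.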
The nature of data set [8]: Stability in SGF assessed as remaining compound after 120 mins. Type of data set: ADME. Particulars: read-out: Stability. In outline:
(§2)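 Incubated in simulated gastric fluid at 37 °C, remaining compound measured at 120 min.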

Data set [9] is described as follows: Stability of the compound in phosphate buffer at pH 7.4 assessed as compound remaining measured upto 400 mins in presence of GSH by HPLC method. The data set is classed as physicochemical. Particulars: for Stability: buffer, pH 7.4, 6.667 h.
Data set [10] in a line: Stability of the compound in SIF assessed as remaining compound after 360 mins. The note with it: read-out: Stability. The data set is classed as ADME. In outline:
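Incubated in simulated intestinal fluid at 37 °C, remaining compound measured at 360 min.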

Data set [11] can be described thus: Stability of the compound in SGF after 120 mins. The data set is classed as ADME. The note with it: simulated gi fluid, 2 h. In outline:
as §2

The IC50 is the concentration at which inhibition is half-maximal. A word on the CC50: it is the concentration at which the toxic effect on the cells reaches its halfway point.

Take `CCCCCCCCCCCCSSCCCOP(=O)(O)CO[C@H](CO)Cn1ccc(N)nc1=O`: the selectivity ratio in data set [1] is 23.5; in data set [3] it was 37.7; in data set [4], 5.09. Also, the values for the 50% inhibitory concentration (IC50) with Vaccinia virus [2], in the data set with Human adenovirus 5 and in the data set with Vaccinia virus [6] were 6.54 µM, 1.26 µM and 2.02 µM, respectively. For the same compound, the CC50 in the data set with A549 worked out at 47.6 µM; in data set [5] it was 33.3 µM.
On to `CCCCCCCCCCCCCCCCSSCCCOP(=O)(O)CO[C@H](CO)Cn1ccc(N)nc1=O`, for which the selectivity ratio in data set [1] was determined as 116; in [3] it was 156; in data set [4], 46.3. Besides, the results for the IC50 in the data set with Vaccinia virus [2], in the data set on Human adenovirus 5 and with Vaccinia virus [6] were 0.274 µM, 0.3 µM and 0.401 µM, respectively. Besides, the 50% cytotoxic concentration (CC50) was found to be 46.7 µM in the data set with A549 and 12.7 µM in data set [5].
With `CCCCCCCCCCCCSSCCCCOP(=O)(O)CO[C@H](CO)Cn1ccc(N)nc1=O`, the selectivity ratio in data set [1] was determined as 76.8; in data set [3] it was 317; in data set [4], 40.6. The half-maximal inhibitory concentration (IC50) in the data set with Vaccinia virus [2] stood at 0.861 µM; with Human adenovirus 5, 0.255 µM; with Vaccinia virus [6] it was 1.05 µM. In addition, the 50% cytotoxic concentration (CC50) with A549 amounted to 80.6 µM; in [5], 35 µM.
For `CCCCCCCCSSCCCCCCOP(=O)(O)CO[C@H](CO)Cn1ccc(N)nc1=O`, the selectivity ratio was above 4 in [1] and above 4.05 in data set [4]. Moreover, the concentration for half-maximal inhibition (IC50) was 49.3 µM in the data set on Vaccinia virus [2] and above 50 µM with Vaccinia virus [6]. Moreover, the CC50 (with A549; in [5]) was above 200 µM in each case.
Turning to `CCCCCCCCCCCCCCCCSSCCOP(=O)(O)CO[C@H](CO)Cn1ccc(N)nc1=O.N`, the selectivity ratio in data set [1] was 96.1; in data set [3], 55.2; in data set [4] it was 37.7. Moreover, the figures for the concentration for half-maximal inhibition (IC50) with Vaccinia virus [2], in the data set with Human adenovirus 5 and in the data set on Vaccinia virus [6] were 0.068 µM, 0.157 µM and 0.09 µM, respectively. For the same compound, the t1/2 in data set [7] turned out to be 3.237 h. Moreover, in the data set with Lipid bilayer, the outcome was Active. The figures for the CC50 (in the data set on A549; in [5]) were 8.69 µM and 2.58 µM, respectively. In data set [8], the remaining at 2 h turned out to be 68%. Moreover, in [9] (phosphate buffer with GSH, pH 7.4, read-out: Stability), the remaining at 6.667 h was found to be 81%. In addition, the remaining at 6 h in data set [10] is above 90%.
As for `CCCCCCCCCCSSCCOP(=O)(O)CO[C@H](CO)Cn1ccc(N)nc1=O`, the selectivity ratio stood at 10.4 in [1], 5.2 in data set [3] and 32.7 in data set [4]. The IC50 in the data set on Vaccinia virus [2] is 2.49 µM; in the data set with Human adenovirus 5 it was 12.5 µM; with Vaccinia virus [6], 6.27 µM. For the same compound, the cytotoxic concentration (CC50) in the data set with A549 was 65.2 µM; in data set [5], 81.3 µM.
As for `CCCCCCCCCCSSCCCCOP(=O)(O)CO[C@H](CO)Cn1ccc(N)nc1=O`, the selectivity ratio in data set [1] amounted to 3.55; in data set [4], 2.36. Also, the figures for the half-maximal inhibitory concentration (IC50) with Vaccinia virus [2] and with Vaccinia virus [6] were 40.6 µM and 45.7 µM, respectively. The 50% cytotoxic concentration (CC50) with A549 was 162 µM; in [5], 95.8 µM.
As to `CCCCCCCCCCCCCCSSCCCCCCOP(=O)(O)CO[C@H](CO)Cn1ccc(N)nc1=O.N`, the selectivity ratio was determined as 136 in data set [1], 295 in data set [3] and 15.6 in data set [4]. For the same compound, the 50% inhibitory concentration (IC50) stood at 0.549 µM in the data set on Vaccinia virus [2], 0.274 µM with Human adenovirus 5 and 0.593 µM in the data set on Vaccinia virus [6]. Besides, the result with Lipid bilayer was Active. Moreover, the CC50 in the data set with A549 turned out to be 80.8 µM; in data set [5], 8.56 µM. In addition, the Stability entry in data set [9] is “Stable”.
Turning to `CCCCCCCCCCSSCCCCCCOP(=O)(O)CO[C@H](CO)Cn1ccc(N)nc1=O`, the selectivity ratio came to 45.2 in [1], 83.9 in data set [3] and 18.4 in data set [4]. For the same compound, the 50% inhibitory concentration (IC50) in the data set with Vaccinia virus [2] came to 6.27 µM; with Human adenovirus 5, 2.31 µM; in the data set with Vaccinia virus [6], 4.29 µM. The CC50 worked out at 194 µM in the data set on A549 and 115 µM in [5].
With `CCCCCCCCCCCCSSCCCCCCOP(=O)(O)CO[C@H](CO)Cn1ccc(N)nc1=O.N`, the selectivity ratio was determined as 160 in [1], 725 in data set [3] and 17.8 in data set [4]. The IC50 in the data set with Vaccinia virus [2] turned out to be 0.854 µM; in the data set on Human adenovirus 5 it was 0.185 µM; in the data set with Vaccinia virus [6] it was 0.838 µM. In addition, the Stability result in [11] is recorded as “Stable”. The t1/2 in data set [7] worked out at 4.45 h. The results for the CC50 (with A549; in data set [5]) were 134 µM and 15.2 µM, respectively. Besides, the remaining at 6 h in data set [10] is above 90%.
For `CCCCCCCCCCCCCCSSCCCCOP(=O)(O)CO[C@H](CO)Cn1ccc(N)nc1=O.N`, the selectivity ratio amounted to 74 in data set [1], 115 in data set [3] and 35 in [4]. The IC50 with Vaccinia virus [2] was determined as 0.517 µM; with Human adenovirus 5, 0.384 µM; in the data set with Vaccinia virus [6], 0.599 µM. The results for the CC50 (with A549; in [5]) were 44.3 µM and 18.1 µM, respectively. Moreover, the Stability result in data set [9] is on record as “Stable”.
Consider `CCCCCCCCCCCCSSCCOP(=O)(O)CO[C@H](CO)Cn1ccc(N)nc1=O`, for which the selectivity ratio in data set [1] amounted to 216; in data set [3], 59.1; in data set [4] it was 39.2. The figures for the 50% inhibitory concentration (IC50) in the data set with Vaccinia virus [2], in the data set with Human adenovirus 5 and with Vaccinia virus [6] were 0.365 µM, 0.795 µM and 0.217 µM, respectively. In addition, the values for the CC50 (in the data set on A549; in data set [5]) were 47 µM and 14.3 µM, respectively.
For `CCCCCCCCCCCCCCSSCCCOP(=O)(O)CO[C@H](CO)Cn1ccc(N)nc1=O.N`, the selectivity ratio in [1] is 227; in [3], 92.6; in data set [4], 49.3. In addition, the values for the half-maximal inhibitory concentration (IC50) in the data set with Vaccinia virus [2], in the data set with Human adenovirus 5 and with Vaccinia virus [6] were 0.283 µM, 0.548 µM and 0.223 µM, respectively. Moreover, the figures for the CC50 (in the data set on A549; in data set [5]) were 50.7 µM and 13.9 µM, respectively. Moreover, the Stability entry in data set [9] is listed as “Stable”.
Turning to `CCCCCCCCCCCCCCCCCCSSCCCOP(=O)(O)CO[C@H](CO)Cn1ccc(N)nc1=O`, the values for the selectivity ratio in data set [1], in data set [3] and in data set [4] were 44.6, 17.3 and 22.7, respectively. Moreover, the half-inhibitory concentration (IC50) in the data set with Vaccinia virus [2] came to 0.436 µM; in the data set with Human adenovirus 5, 1.86 µM; with Vaccinia virus [6], 0.724 µM. The CC50 in the data set on A549 worked out at 32.3 µM; in data set [5] it was 9.87 µM.
For `CCCCCCCCCCSSCCCOP(=O)(O)CO[C@H](CO)Cn1ccc(N)nc1=O`, the selectivity ratio is 5.91 in data set [1] and 5.77 in data set [4]. For the same compound, the values for the half-inhibitory concentration (IC50) with Vaccinia virus [2] and in the data set on Vaccinia virus [6] were 31.5 µM and 22 µM, respectively. Moreover, the CC50 came out at 130 µM in the data set with A549 and 182 µM in data set [5].
On to `CCCCCCCCCCCCCCCCOCCCOP(=O)(O)CO[C@H](CO)Cn1ccc(N)nc1=O` [BRINCIDOFOVIR], for which the selectivity ratio in data set [1] was 67; in [3], 81.8; in [4], 70.7. In addition, the IC50 in the data set with Vaccinia virus [2] was 0.196 µM; with Human adenovirus 5, 0.245 µM; with Vaccinia virus [6], 0.3 µM. In addition, the t1/2 in data set [7] is above 24 h. Moreover, the figures for the half-maximal cytotoxic concentration (CC50) (with A549; in [5]) were 20.1 µM and 13.9 µM, respectively. For the same compound, in data set [8], the remaining at 2 h was found to be 43%. For the same compound, the remaining at 6 h in data set [10] is above 90%.
